Published values from different studies.
Each line is one published result; the experiments were not run side by side.
Effect on: cell growth or viability

O=C1C(=Nc2ccccc2I)c2ccccc2N1Cc1cccc(Cl)c1
IC50 (L02; MTT; 48 h): 19.1 µM

Nc1ccccc1NC(=O)c1ccc(Cn2cnc3c(Nc4ccc(Cl)cc4)ncnc32)cc1
IC50 (NALM-6; MTT; 72 h): 1.55 µM

CCc1ccc(N=C2C(=O)N(Cc3ccccc3)c3ccccc32)cc1
IC50 (L02; MTT; 48 h): 86.7 µM

CCOc1cc2ncc(C#N)c(Nc3ccc(OCc4ccccn4)c(Cl)c3)c2cc1NC(=O)/C=C/CN(C)C
IC50 (HCC1419; ATP luminescence): 0.014 µM

O=C1C(=Nc2ccc(Cl)cc2Br)c2ccccc2N1Cc1ccc(Br)cc1
IC50 (L02; MTT; 48 h): 7.75 µM

CC1=CC(=O)C(C(C)C)=CC1=O
IC50 (PANC-1; SRB; 48 h): 8.9 µM

C=C1C[C@@]23CC[C@H]4[C@@](C)(CCC[C@@]4(C)C(=O)O)[C@@H]2CC[C@@H]1C3
IC50 (MOLT-3; XTT; 75 h): 116 µM

CN(C)C(=O)c1cc2cnc(Nc3ccc(-c4ccc5c(=O)cc(N6CCOCC6)oc5c4)cc3)nc2n1C1CCCC1
IC50 (Hs68; ATP luminescence; 72 h): 1.15 µM

O=C(NO)c1ccc(Cn2cnc3c(Nc4cccc([N+](=O)[O-])c4)ncnc32)cc1
IC50 (NALM-6; MTT; 72 h): 1.9 µM

COC[C@H](NC(=O)c1ccn(S(C)(=O)=O)c1)C(=O)Nc1nc(-c2cccc(N3C[C@@H](C)O[C@@H](C)C3)n2)cs1
IC50 (NCI-H1944; ATP luminescence; 7 days): 0.0451 µM

C(=N\Nc1cc(N/N=C/c2ccc3ccccc3n2)ncn1)/c1ccc2ccccc2n1
IC50 (L02; MTT; 48 h): > 100 µM

Nc1ccccc1NC(=O)c1ccc(Cn2cnc3c(Nc4ccc(Br)cc4F)ncnc32)cc1
IC50 (NALM-6; MTT; 72 h): 1.54 µM

CS(=O)(=O)CCNCc1ccc(-c2ccc3ncnc(Nc4ccc(OCc5cccc(F)c5)c(Cl)c4)c3c2)o1
IC50 (HCC1419; ATP luminescence): 0.0544 µM

Nc1nnc(-c2ccccc2O)cc1N1CC2CCC(C1)N2c1ccnc(F)c1
IC50 (NCI-H1944; ATP luminescence; 7 days): > 1 µM

C(=N\Nc1cc(N/N=C/c2ccc3ccccc3n2)nc(-c2ccccc2)n1)/c1ccc2ccccc2n1
IC50 (L02; MTT; 48 h): > 100 µM

CC(C)c1cccc(C(C)C)c1N=C1C(=O)N(Cc2cccc(Cl)c2)c2ccccc21
IC50 (L02; MTT; 48 h): 72.5 µM

CC1=CC(=O)c2ccccc2C1=O
IC50 (MOLT-3; XTT): 10.3 µM

CC(C)(C)c1cnc(CSc2cnc(NC(=O)C3CCN(C(=O)CCCCCCCN4Cc5cc6c(cc5C4)C(=O)N(C4CCC(=O)NC4=O)C6=O)CC3)s2)o1 (stereo not drawn)
IC50 (NALM-6; MTT): 0.0234 µM

C=CCN1C(=O)C(=Nc2cccc(C)c2)c2ccccc21
IC50 (L02; MTT; 48 h): 14.1 µM

COc1cccc2c1C(=O)c1c(O)c3c(c(O)c1C2=O)C[C@@](O)(C(=O)CO)C[C@@H]3O[C@H]1C[C@H](N)[C@H](O)[C@H](C)O1
IC50 (MOLT-3; XTT; 75 h): 0.046 µM

Cc1cccc(N=C2C(=O)N(Cc3ccc(Br)cc3)c3ccccc32)c1
IC50 (L02; MTT; 48 h): 26 µM

CN1C(=O)C(=O)c2cc3c(c4c2c1cc1ccccc14)OCO3
IC50 (MOLT-3; XTT; 75 h): 20.4 µM

O=C(NO)c1ccc(Cn2cnc3c(Nc4ccc(Cl)cc4)ncnc32)cc1
IC50 (NALM-6; MTT; 72 h): 0.41 µM

O=C1C(=Nc2ccc(Cl)cc2)c2ccccc2N1Cc1cccc(Cl)c1
IC50 (L02; MTT; 48 h): 32 µM
